Experimental findings from BindingDB's records for doi:10.1021/acsmedchemlett.1c00308 (Uniformed Services University of The Health Sciences, 2021) are described below.

This test has as its system ERG (ERG oncoprotein, ETS transcription factor) in VCaP cells. The experiment in a line: Inhibition of ERG in human VCaP cells after 48 hrs by Western blotting analysis. A digest of the protocol:
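In VCaP prostate cancer cells, ERG and RIOK2 protein levels were measured by Western blot after treatment. IC50 values were derived from the concentration-response of protein inhibition.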

One may read the IC50 as the concentration that gives 50% inhibition. In the case of `O=S(=O)(O)c1cccc2c(S(=O)(=O)O)cccc12`, the IC50 is greater than 500 nM.

Take `Oc1ccc2ccccc2c1/N=N/c1nccs1` [DNDI1417016]: the IC50 was determined as 310 nM.
